Reference: ChEMBL document CHEMBL1148785, “Second generation tetrahydroquinoline-based protein farnesyltransferase inhibitors as antimalarials” (J Med Chem, 2007)

Legend:
[1] = system: Plasmodium falciparum; experiment: Antimalarial activity against Plasmodium falciparum K1; assay type: functional; settings: Plasmodium falciparum, K1; read-out: ED50 (the source's name)
Outline: (§1)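 Asynchronous culture in type A+ erythrocytes at 0.5% parasitemia and 0.5% hematocrit, grown in RPMI-1640 with 20% heat-inactivated human A+ plasma. Compound was serially diluted from a top final 5 µM, with DMSO vehicle as 100% growth. Plates ran 48 h at 37 °C under 5% CO2/5% O2/90% N2, then [3H]-hypoxanthine (0.3 µCi) for 24 h. Filter-harvested counts were corrected for the uninfected-RBC background. ED50 by linear regression; duplicates averaged.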

[2] = system: Plasmodium falciparum; experiment: Inhibition of Plasmodium falciparum protein farnesyltransferase at 5 nM by scintillation proximity assay
[3] = system: Plasmodium falciparum; experiment: Antimalarial activity against Plasmodium falciparum 3D7; assay type: functional; settings: Plasmodium falciparum, 3D7; read-out: ED50 (the source's name); outline: as §1
[4] = system: Plasmodium falciparum; experiment: Inhibition of Plasmodium falciparum protein farnesyltransferase at 0.5 nM by scintillation proximity assay
[5] = system: Plasmodium falciparum; experiment: Inhibition of Plasmodium falciparum protein farnesyltransferase at 50 nM by scintillation proximity assay

## Cn1cncc1CN1CC(N(CCc2ccc(F)cc2)S(=O)(=O)c2ccccn2)Cc2cc(C#N)ccc21 (stereo not given)
[1]
  EC50: 650 nM
[2]
  inhibition: 71%
[3]
  EC50: 200 nM
[4]
  inhibition: 9%
[5]
  inhibition: 96%

## C=C(C)CN(C1Cc2cc(-c3ccccc3)ccc2N(Cc2cn(C)cn2)C1)S(=O)(=O)c1cn(C)cn1 (stereo not given)
[1]
  EC50: 475 nM
[2]
  inhibition: 89%
[3]
  EC50: 640 nM
[4]
  inhibition: 22%
[5]
  inhibition: 99%

## Cn1cncc1CN1CC(N(CCn2ccc3ccccc32)S(=O)(=O)c2ccccn2)Cc2cc(C#N)ccc21 (stereo not given)
[1]
  EC50: 400 nM
[2]
  inhibition: 79%
[3]
  EC50: 370 nM
[4]
  inhibition: 10%
[5]
  inhibition: 98%

## Cn1cnc(S(=O)(=O)N(Cc2ccc3nonc3c2)C2Cc3cc(C#N)ccc3N(Cc3cncn3C)C2)c1 (stereo not given)
[1]
  EC50: 65 nM
[2]
  inhibition: 95%
[3]
  EC50: 56 nM
[4]
  inhibition: 30%
[5]
  inhibition: 99%

## Cn1cncc1CN1CC(N(CC2CCN(C(=O)CNC(=O)OC(C)(C)C)CC2)S(=O)(=O)c2ccccn2)Cc2cc(C#N)ccc21 (stereo not given)
[1]
  EC50: 690 nM
[2]
  inhibition: 15%
[3]
  EC50: 750 nM
[4]
  inhibition: 37%
[5]
  inhibition: 88%

## Cn1cnc(S(=O)(=O)N(CCc2ccccc2C(F)(F)F)C2Cc3cc(C#N)ccc3N(Cc3cncn3C)C2)c1 (stereo not given)
[1]
  EC50: 70 nM
[2]
  inhibition: 82%
[3]
  EC50: 65 nM
[4]
  inhibition: 8%
[5]
  inhibition: 99%

## COC(=O)N(C)CCCN(C1Cc2cc(C#N)ccc2N(Cc2cncn2C)C1)S(=O)(=O)c1ccccn1 (stereo not given)
[1]
  EC50: 45 nM
[2]
  inhibition: 68%
[3]
  EC50: 18 nM
[4]
  inhibition: 6%
[5]
  inhibition: 95%

## COC(=O)N1CCC(CN(C2Cc3cc(C#N)ccc3N(Cc3cncn3C)C2)S(=O)(=O)c2cn(C)c(C)n2)CC1 (stereo not given)
[1]
  EC50: 75 nM
[2]
  inhibition: 96%
[3]
  EC50: 60 nM
[4]
  inhibition: 39%
[5]
  inhibition: 100%

## Cn1cncc1CN1CC(N(CCCCCC(N)=O)S(=O)(=O)c2ccccn2)Cc2cc(C#N)ccc21 (stereo not given)
[1]
  EC50: 250 nM
[2]
  inhibition: 32%
[3]
  EC50: 300 nM
[4]
  inhibition: 4%
[5]
  inhibition: 81%

## Cc1nc(C)c(S(=O)(=O)N(CC(=O)NC(C)(C)C)C2Cc3cc(C#N)ccc3N(Cc3cncn3C)C2)s1 (stereo not given)
[1]
  EC50: > 5000 nM
[2]
  inhibition: 3%
[3]
  EC50: > 5000 nM
[4]
  inhibition: 2%
[5]
  inhibition: 0%

## Cc1cc(=O)n(CCCCN(C2Cc3cc(C#N)ccc3N(Cc3cncn3C)C2)S(=O)(=O)c2ccccn2)c(=O)n1C (stereo not given)
[1]
  EC50: 200 nM
[2]
  inhibition: 51%
[3]
  EC50: 350 nM
[4]
  inhibition: 0%
[5]
  inhibition: 90%

## CC(C)OC(=O)N1CCC(CN(C2Cc3cc(C#N)ccc3N(Cc3cncn3C)C2)S(=O)(=O)c2ccccn2)CC1 (stereo not given)
[1]
  EC50: 50 nM
[2]
  inhibition: 36%
[3]
  EC50: 50 nM
[4]
  inhibition: 90%
[5]
  inhibition: 97%

## Cn1cnc(CN2CC(N(Cc3ccccc3)S(=O)(=O)c3cn(C)cn3)Cc3cc(-c4ccccc4)ccc32)c1 (stereo not given)
[1]
  EC50: 380 nM
[2]
  inhibition: 90%
[3]
  EC50: 450 nM
[4]
  inhibition: 9%
[5]
  inhibition: 99%

## Cn1cncc1CN1CC(N(CC(=O)O)S(=O)(=O)c2ccccn2)Cc2cc(C#N)ccc21 (stereo not given)
[1]
  EC50: 2600 nM
[2]
  inhibition: 33%
[3]
  EC50: 2100 nM
[4]
  inhibition: 6%
[5]
  inhibition: 81%

## Cn1cncc1CN1CC(N(Cc2ccccc2F)S(=O)(=O)c2cccc3nsnc23)Cc2cc(C#N)ccc21 (stereo not given)
[1]
  EC50: 1000 nM
[2]
  inhibition: 28%
[3]
  EC50: 700 nM
[4]
  inhibition: 4%
[5]
  inhibition: 74%

## COC(=O)N1CCC(CN(C2Cc3cc(C#N)ccc3N(Cc3cncn3C)C2)S(=O)(=O)c2cccc3nsnc23)CC1 (stereo not given)
[1]
  EC50: 160 nM
[2]
  inhibition: 84%
[3]
  EC50: 140 nM
[4]
  inhibition: 20%
[5]
  inhibition: 98%

## COc1ccc(S(=O)(=O)N(Cc2ccc(S(C)(=O)=O)cc2)C2Cc3cc(C#N)ccc3N(Cc3cncn3C)C2)cc1 (stereo not given)
[1]
  EC50: 340 nM
[2]
  inhibition: 83%
[3]
  EC50: 185 nM
[4]
  inhibition: 17%
[5]
  inhibition: 97%

## CN(CCCN(C1Cc2cc(C#N)ccc2N(Cc2cncn2C)C1)S(=O)(=O)c1ccccn1)C(=O)OC(C)(C)C (stereo not given)
[1]
  EC50: 170 nM
[2]
  inhibition: 80%
[3]
  EC50: 130 nM
[4]
  inhibition: 35%
[5]
  inhibition: 86%

## Cn1cncc1CN1CC(N(Cc2cccc3cccnc23)S(=O)(=O)c2ccccn2)Cc2cc(C#N)ccc21 (stereo not given)
[1]
  EC50: 1320 nM
[2]
  inhibition: 46%
[3]
  EC50: 1740 nM
[4]
  inhibition: 17%
[5]
  inhibition: 88%

## Cn1cncc1CN1CC(N(CCCNC(=O)OC(C)(C)C)S(=O)(=O)c2ccccn2)Cc2cc(C#N)ccc21 (stereo not given)
[1]
  EC50: 75 nM
[2]
  inhibition: 70%
[3]
  EC50: 133 nM
[4]
  inhibition: 9%
[5]
  inhibition: 97%

## Cn1cncc1CN1CC(N(CC2CCN(C(=O)OCC(F)(F)F)CC2)S(=O)(=O)c2ccccn2)Cc2cc(C#N)ccc21 (stereo not given)
[1]
  EC50: 75 nM
[2]
  inhibition: 47%
[3]
  EC50: 65 nM
[4]
  inhibition: 91%
[5]
  inhibition: 91%

## Cn1cncc1CN1CC(N(CCCN)S(=O)(=O)c2ccccn2)Cc2cc(C#N)ccc21 (stereo not given)
[1]
  EC50: > 5000 nM
[2]
  inhibition: 7%
[3]
  EC50: > 5000 nM
[4]
  inhibition: 0%
[5]
  inhibition: 32%

## Cn1cnc(S(=O)(=O)N(Cc2ccc(F)cc2)C2Cc3cc(C#N)ccc3N(Cc3cncn3C)C2)c1 (stereo not given)
[1]
  EC50: 100 nM
[2]
  inhibition: 93%
[3]
  EC50: 40 nM
[4]
  inhibition: 50%
[5]
  inhibition: 99%

## Cn1cncc1CN1CC(N(Cc2ocnc2-c2ccccc2)S(=O)(=O)c2ccccn2)Cc2cc(C#N)ccc21 (stereo not given)
[1]
  EC50: 210 nM
[2]
  inhibition: 82%
[3]
  EC50: 51 nM
[4]
  inhibition: 19%
[5]
  inhibition: 98%

## COc1ccc(S(=O)(=O)N(Cc2ccccc2F)C2Cc3cc(C#N)ccc3N(Cc3cncn3C)C2)cc1 (stereo not given)
[1]
  EC50: 1000 nM
[2]
  inhibition: 22%
[3]
  EC50: 900 nM
[4]
  inhibition: 13%
[5]
  inhibition: 66%

## Cn1cncc1CN1CC(N(CCn2cccn2)S(=O)(=O)c2ccccn2)Cc2cc(C#N)ccc21 (stereo not given)
[1]
  EC50: 20 nM
[2]
  inhibition: 96%
[3]
  EC50: 13 nM
[4]
  inhibition: 68%
[5]
  inhibition: 99%

## Cc1oncc1CN(C1Cc2cc(-c3ccccc3)ccc2N(Cc2cn(C)cn2)C1)S(=O)(=O)c1cn(C)cn1 (stereo not given)
[1]
  EC50: 3700 nM
[2]
  inhibition: 26%
[3]
  EC50: 3000 nM
[4]
  inhibition: 0%
[5]
  inhibition: 79%

## Cn1cnc(S(=O)(=O)N(CCc2cccs2)C2Cc3cc(C#N)ccc3N(Cc3cncn3C)C2)c1 (stereo not given)
[1]
  EC50: 8.5 nM
[2]
  inhibition: 86%
[3]
  EC50: 21 nM
[4]
  inhibition: 26%
[5]
  inhibition: 100%

## COC(=O)N1CCC(CN(C2Cc3cc(C#N)ccc3N(Cc3cncn3C)C2)S(=O)(=O)c2cncn2C)CC1 (stereo not given)
[1]
  EC50: 1.6 nM
[2]
  inhibition: 99%
[3]
  EC50: 3 nM
[4]
  inhibition: 72%
[5]
  inhibition: 99%

## Cn1cnc(S(=O)(=O)N(CC(=O)NC(C)(C)C)C2Cc3cc(C(=O)NC(C)(C)C)ccc3N(Cc3cncn3C)C2)c1 (stereo not given)
[1]
  EC50: > 5000 nM
[2]
  inhibition: 0%
[3]
  EC50: > 5000 nM
[4]
  inhibition: 4%
[5]
  inhibition: 25%

## Cn1cncc1CN1CC(N(CC(=O)NC(C)(C)C)S(=O)(=O)CCN2C(=O)c3ccccc3C2=O)Cc2cc(C#N)ccc21 (stereo not given)
[1]
  EC50: > 5000 nM
[2]
  inhibition: 21%
[3]
  EC50: > 5000 nM
[4]
  inhibition: 14%
[5]
  inhibition: 60%
